For data set [1], the target named is GTPase KRas (Homo sapiens, UniProt P01116, G12D). Nature of the data set: Inhibition of KRAS G12D mutant in human AGS cells assessed as reduction in ERK phosphorylation measured after 3 hrs by In-Cell Western assay. It counts as cell-based.
Data set [2] in a line: Inhibition of human C-terminal Avi biotinylated tagged KRAS isoform 4B G12D mutant (1 to 169 residues) expressed in Escherichia coli measured after 1 hr by HTRF assay. A general note: In TR-FRET formats the signal depends on donor and acceptor labels being close together.
For data set [3], the target named is GTPase KRas (Homo sapiens, UniProt P01116). Nature of the data set: Binding affinity to human AviTEV6His-tagged KRAS isoform 4B wild type (1 to 169 residues) expressed in Escherichia coli BL21 (DE3) assessed as dissociation constant by SPR analysis. The essentials: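 SPR measurement; where the KD fell beyond what the instrument can accurately determine, it was reported as an approximate value.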

Data set [4] can be described thus: Binding affinity to human AviTEV6His-tagged KRAS isoform 4B G12D mutant (1 to 169 residues) expressed in Escherichia coli BL21 (DE3) assessed as dissociation constant by SPR analysis.
The nature of data set [5]: AUC (0 to 24 hrs) in CD-1 athymic nude-Foxn1nu mouse xenografted with human Panc 04.03 cells at 30 mg/kg, ip BID. The format is ADME, organism-based. Details: time < 24 hr, route intraperitoneal, dose 30 mg/kg. The note with it: in vivo.
The subject of data set [6] is MKN-1. The experiment in a line: Cytotoxicity against human MKN-1 cells harboring wild type KRAS assessed as reduction in cell viability measured after 3 days by 2D viability assay. The note with it: MKN-1, 72 h.
Data set [7] in a line: In vivo inhibition of KRAS G12D mutant in CD-1 athymic nude-Foxn1nu mouse xenografted with human Panc 04.03 cells assessed as reduction in ERK phosphorylation in tumor lysates at 30 mg/kg, ip measured after 1 hr. It counts as functional. The note with it: CD-1, Panc 04.03, Neoplasm. The essentials:
(§1)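 The Panc 04.03 xenograft model received 30 mg/kg IP BID. Tumor pERK signal was measured 1 h and 12 h after the second dose. Mean pERK inhibition versus the vehicle cohort was assessed by two-tailed Student's t test with equal variance.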
A general note: Xenograft models place foreign cells or tissue in a host animal.

Data set [8] in a line: In vivo inhibition of KRAS G12D mutant in CD-1 athymic nude-Foxn1nu mouse xenografted with human Panc 04.03 cells assessed as reduction in ERK phosphorylation in tumor lysates at 30 mg/kg, ip measured after 12 hrs. The format is functional. To be noted: CD-1, Panc 04.03, Neoplasm. Summed up: as §1
The nature of data set [9]: Antitumor activity against human Panc 04.03 cells harboring KRAS G12D mutant xenografted in CD-1 nude-Foxn1 mouse assessed as inhibition of tumor growth at 3 mg/kg, ip administered twice a day. It counts as functional. To be noted: Panc 04.03, ip. The essentials: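 Mice bearing Panc 04.03 (KRAS G12D) xenografts were dosed IP twice daily (BID) at 3, 10 or 30 mg/kg. Tumor volume was tracked against a vehicle cohort, and mean tumor volume differences were tested by two-tailed Student's t test assuming equal variance.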

The subject of data set [10] is AGS. Nature of the data set: cells. To be noted: Homo sapiens, 72 h.
A short description of data set [11]: Antitumor activity against human Panc 04.03 cells harboring KRAS G12D mutant xenografted in CD-1 nude-Foxn1 mouse assessed as tumor regression at 10 mg/kg, ip administered twice a day. To be noted: Panc 04.03, ip.
Data set [12] can be described thus: Time during which free drug concentration exceeds IC50 for KRAS G12D mutant-mediated ERK phosphorylation in human Panc 04.03 cells xenografted CD-1 athymic nude-Foxn1nu mouse plasma at 30 mg/kg, ip. To be noted: in vivo.

Experimental findings from ChEMBL document CHEMBL5046237, “Identification of MRTX1133, a Noncovalent, Potent, and Selective KRASG12D Inhibitor” (J Med Chem, 2022) are described below.

By IC50 is commonly meant the point on the concentration scale where inhibition reaches its midpoint. One may read the Kd as the constant that tells how readily two partners part at equilibrium. The AUC is concentration integrated over time. Higher therefore signals more exposure. As a reminder, the inhibition in vivo is the share of the control response that was lost under treatment.

As for `C#Cc1cccc2cccc(-c3ncc4c(N5C[C@H]6CC[C@@H](C5)N6)nc(OCC56CCCN5CCC6)nc4c3F)c12`, the half-inhibitory concentration (IC50) in data set [1] amounted to 71 nM; in [2] it was 3 nM.

In the case of `CN1CCC[C@H]1COc1nc(N2CCOCC2)c2cnc(-c3cc(O)cc4ccccc34)c(F)c2n1`, the dissociation constant Kd came out at 560 nM in [3] and 1500 nM in data set [4]. The same compound registered an IC50 in [2] of 12000 nM.

On to `CN1CCC[C@H]1COc1nc(N2CCNCC2)c2cnc(-c3cccc4cccc(Cl)c34)c(F)c2n1`, for which the dissociation constant Kd in [3] was determined as 36000 nM; in [4] it was 3500 nM.

Consider `Fc1c(-c2cccc3cccc(Cl)c23)ncc2c(N3C[C@H]4CC[C@@H](C3)N4)nc(OCC34CCCN3CCC4)nc12`, for which the IC50 in data set [1] was 190 nM; in data set [2], 15 nM.

`Cc1cccc2cccc(-c3ncc4c(N5C[C@H]6CC[C@@H](C5)N6)nc(OCC56CCCN5CCC6)nc4c3F)c12`: the concentration for half-maximal inhibition (IC50) in [1] turned out to be 2500 nM; in data set [2], 45 nM.

For `Fc1ccc2cccc(-c3ncc4c(N5C[C@H]6CC[C@@H](C5)N6)nc(OCC56CCCN5CCC6)nc4c3F)c2c1`, the half-inhibitory concentration (IC50) in data set [1] worked out at 370 nM; in data set [2] it was 27 nM.

Take `CN1CCC[C@H]1COc1nc(N2CC3CC2CN3)c2cnc(-c3cc(O)cc4ccccc34)c(F)c2n1` (mixture of isomers): the Kd in [4] turned out to be 96 nM. In addition, in data set [2], the half-inhibitory concentration (IC50) is 650 nM.

`Oc1cc(-c2ncc3c(N4CC5CCC(C4)N5)nc(OCC45CCCCN4CCC5)nc3c2F)c2ccccc2c1` (racemic): the values for the half-maximal inhibitory concentration (IC50) in [1] and in data set [2] were 650 nM and 12 nM, respectively.

Regarding `CN1CCC[C@H]1COc1nc(N2C[C@H]3CC[C@@H](C2)N3)c2cnc(-c3cc(O)cc4ccccc34)c(F)c2n1`, the Kd in [4] is 0.8 nM. Also, inhibition in [2] was half-maximal at 5 nM (IC50).

In the case of `Oc1cc(-c2ncc3c(N4C[C@H]5CC[C@@H](C4)N5)nc(OC[C@@]45CCCN4C[C@H](F)C5)nc3c2F)c2ccccc2c1`, in [2], the IC50 is less than 2 nM.

`Oc1cc(-c2ncc3c(N4C[C@H]5CC[C@@H](C4)N5)nc(OCC45CCCN4CCC5)nc3c2F)c2ccccc2c1`: the values for the IC50 in data set [1] and in data set [2] were 270 nM and less than 2 nM, respectively.

Turning to `CN1CCC[C@H]1COc1nc(N2CCCNCC2)c2cnc(-c3cc(O)cc4ccccc34)c(F)c2n1`, in [4], the Kd was 420 nM. Moreover, 2600 nM corresponded to half-maximal inhibition in data set [2] (IC50).

For `Cn1ccnc1CCOc1nc(N2C[C@H]3CC[C@@H](C2)N3)c2cnc(-c3cc(O)cc4ccccc34)c(F)c2n1`, the concentration for half-maximal inhibition (IC50) in [1] was 3500 nM; in data set [2], 30 nM.

On to `Oc1cc(-c2ncc3c(N4C[C@H]5CC[C@@H](C4)N5)nc(OC[C@]45CCCN4C[C@@H](F)C5)nc3c2F)c2ccccc2c1`, for which the concentration for half-maximal inhibition (IC50) in data set [2] is less than 2 nM.

As for `CN1CCC[C@H]1COc1nc(N2CC3CC(C2)N3)c2cnc(-c3cc(O)cc4ccccc34)c(F)c2n1` (mixture of isomers), in [4], the Kd was 73 nM. Also, the IC50 in data set [2] came to 310 nM.

For `C#Cc1c(F)ccc2cccc(-c3ncc4c(N5C[C@H]6CC[C@@H](C5)N6)nc(OCC56CCCN5CCC6)nc4c3F)c12`, the values for the half-maximal inhibitory concentration (IC50) in [1] and in data set [2] were 24 nM and less than 2 nM, respectively. Also, the AUC at 24 h in data set [5] is 9500 ng·h/mL.

Regarding `C#Cc1cccc2cc(O)cc(-c3ncc4c(N5C[C@H]6CC[C@@H](C5)N6)nc(OCC56CCCN5CCC6)nc4c3F)c12`, the IC50 is 14 nM in [1] and less than 2 nM in data set [2].

In the case of `Fc1c(-c2cccc3cccc(F)c23)ncc2c(N3C[C@H]4CC[C@@H](C3)N4)nc(OCC34CCCN3CCC4)nc12`, the 50% inhibitory concentration (IC50) in [1] was 380 nM; in data set [2], 12 nM.

As for `CN1CCN(c2nc(OC[C@@H]3CCCN3C)nc3c(F)c(-c4cc(O)cc5ccccc45)ncc23)CC1`, the dissociation constant (Kd) in data set [3] came out at 6200 nM; in data set [4] it was 8700 nM. Further, the half-maximal inhibitory concentration (IC50) in [2] was found to be 54000 nM.

Turning to `Oc1cc(-c2ncc3c(N4CC5CCC(C4)N5)ncnc3c2F)c2ccccc2c1`, in data set [1], the IC50 is greater than 10000 nM.

With `Fc1ccc2cccc(-c3ncc4c(N5C[C@H]6CC[C@@H](C5)N6)nc(OCC56CCCN5CCC6)nc4c3F)c2c1F`, the concentration for half-maximal inhibition (IC50) in data set [1] came out at 97 nM; in data set [2], 7 nM.

`CN1CCC[C@H]1COc1nc(N2CCNCC2)c2cnc(-c3cc(O)cc4ccccc34)c(F)c2n1`: the Kd in data set [4] turned out to be 190 nM. For the same compound, the 50% inhibitory concentration (IC50) in [2] was 980 nM.

Turning to `O=C1CCC2(COc3nc(N4CC5CCC(C4)N5)c4cnc(-c5cc(O)cc6ccccc56)c(F)c4n3)CCCN12` (racemic), the results for the IC50 in data set [1] and in data set [2] were greater than 10000 nM and 750 nM, respectively.

In the case of `Oc1cc(-c2ncc3c(N4C[C@H]5CC[C@@H](C4)N5)nc(OCC45CCCN4CCC5)nc3c2F)c2c(Cl)cccc2c1`, the half-inhibitory concentration (IC50) was 63 nM in data set [1] and less than 2 nM in data set [2].

Turning to `COc1cccc2cccc(-c3ncc4c(N5C[C@H]6CC[C@@H](C5)N6)nc(OCC56CCCN5CCC6)nc4c3F)c12`, the concentration for half-maximal inhibition (IC50) in data set [1] came to 1200 nM; in [2] it was 86 nM.

`CN(C)CCOc1nc(N2C[C@H]3CC[C@@H](C2)N3)c2cnc(-c3cc(O)cc4ccccc34)c(F)c2n1`: the figures for the IC50 in data set [1] and in data set [2] were greater than 10000 nM and 70 nM, respectively.

Regarding `CC1CNCCN1c1nc(OC[C@@H]2CCCN2C)nc2c(F)c(-c3cc(O)cc4ccccc34)ncc12` (mixture of isomers), the dissociation constant Kd in data set [4] is 280 nM. This compound also registered a concentration for half-maximal inhibition (IC50) in data set [2] of 1500 nM.

As to `Oc1cc(-c2ncc3c(N4C[C@H]5CC[C@@H](C4)N5)nc(OCCN4C[C@@H]5C[C@H]4CO5)nc3c2F)c2ccccc2c1`, the concentration for half-maximal inhibition (IC50) in [1] stood at 3000 nM; in data set [2], 62 nM.

With `OCc1cccc2cccc(-c3ncc4c(N5C[C@H]6CC[C@@H](C5)N6)nc(OCC56CCCN5CCC6)nc4c3F)c12`, the half-inhibitory concentration (IC50) in data set [1] was greater than 10000 nM; in [2], 79 nM.

On to `CN1CCC[C@H]1COc1nc(N2CC3CCC2CN3)c2cnc(-c3cc(O)cc4ccccc34)c(F)c2n1` (stereo partly specified), for which the dissociation constant Kd in data set [4] is 9 nM. This compound also showed a concentration for half-maximal inhibition (IC50) in data set [2] of 68 nM.

On to `C#Cc1c(F)ccc2cc(O)cc(-c3ncc4c(N5C[C@H]6CC[C@@H](C5)N6)nc(OC[C@@]56CCCN5C[C@H](F)C6)nc4c3F)c12`, for which the Kd in data set [4] turned out to be 0.0002 nM. The half-inhibitory concentration (IC50) was greater than 3000 nM in data set [6] and 6 nM in [10]. Moreover, the values for the inhibition in vivo at 30 mg/kg in data set [7] and in data set [8] were 62% and 74%, respectively. The inhibition in vivo at 3 mg/kg in data set [9] stood at 94%. Further, the tumor regression % at 10 mg/kg in data set [11] was found to be 62%. In addition, the “T>IC50” value in data set [12] came to 8 h.

With `CCc1cccc2cccc(-c3ncc4c(N5C[C@H]6CC[C@@H](C5)N6)nc(OCC56CCCN5CCC6)nc4c3F)c12`, the IC50 in data set [1] is 200 nM; in data set [2] it was 6 nM.

In the case of `CC1CN(c2nc(OC[C@@H]3CCCN3C)nc3c(F)c(-c4cc(O)cc5ccccc45)ncc23)CCN1` (mixture of isomers), the Kd in data set [4] was found to be 380 nM. Moreover, in [2], the midpoint of inhibition, the IC50, lay at 2100 nM.

For `Fc1c(-c2cccc3ccccc23)ncc2c(N3C[C@H]4CC[C@@H](C3)N4)nc(OCC34CCCN3CCC4)nc12`, the IC50 in [1] was greater than 10000 nM; in data set [2] it was 360 nM.

Consider `CN(C)C1CN(c2nc(N3CC4CCC(C3)N4)c3cnc(-c4cc(O)cc5ccccc45)c(F)c3n2)C1`, for which the IC50 worked out at 1300 nM in [1] and 69 nM in data set [2].
